Where a SMILES comes first, the peptide text is derived from it. [ ]: non-standard residue; d: D form. The star is where a group is joined. β3hF = N[C@H](CC(=O)O)Cc1ccccc1; Boc = CC(C)(C)OC(=O)*

The target in one test is T1, Gastrin/cholecystokinin type B receptor (Rattus norvegicus) (UniProt P30553).
T1 sequence (whole entry): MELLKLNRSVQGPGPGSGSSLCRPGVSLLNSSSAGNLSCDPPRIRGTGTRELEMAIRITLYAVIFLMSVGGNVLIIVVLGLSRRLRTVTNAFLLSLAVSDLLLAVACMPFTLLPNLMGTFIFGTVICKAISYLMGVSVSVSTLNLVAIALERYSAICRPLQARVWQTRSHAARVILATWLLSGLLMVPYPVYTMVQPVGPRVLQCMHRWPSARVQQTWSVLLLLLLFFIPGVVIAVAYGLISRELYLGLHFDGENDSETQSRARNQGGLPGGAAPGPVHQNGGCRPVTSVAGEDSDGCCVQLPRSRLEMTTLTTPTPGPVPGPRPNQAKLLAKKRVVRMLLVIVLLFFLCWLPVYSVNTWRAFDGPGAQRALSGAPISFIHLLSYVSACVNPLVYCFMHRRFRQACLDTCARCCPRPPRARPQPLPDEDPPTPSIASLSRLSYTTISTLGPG
The experiment in a line: Activity in vivo gastrin-induced acid secretion in rats. In kind it is functional, organism-based.
Conditions: not given
In outline:
(§1)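 Anesthetized rats; cumulative gastric pH recorded over time as the index of acid secretion. Peptides and (Leu15)-human gastrin I were given as intravenous bolus in 0.9% NaCl. Secreted H+ was taken from the difference between stimulated and basal traces. For inhibition, peptide in alkaline water was injected together with gastrin (usually 80 pmol) at various doses. Response was expressed as percent of the gastrin-alone H+ output.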
A word on the ED50: it is the midpoint of the dose-response relation. `CC(C)C[C@@H](CC(=O)NC(CC(=O)O)C(=O)NCCc1ccccc1)NC(=O)[C@@H](Cc1c[nH]c2ccccc12)NC(=O)OC(C)(C)C` (stereo partly drawn): the median effective dose (ED50) amounted to 0.5 mg/kg.

The compound `CC(C)C[C@H](NC(=O)[C@H](Cc1c[nH]c2ccccc12)NC(=O)OC(C)(C)C)C(=O)N[C@H](CC(=O)O)CC(=O)N[C@@H](Cc1ccccc1)C(N)=O` returned a 50% effective dose (ED50) of 0.1 mg/kg.

For `CC(C)C[C@H](NC(=O)[C@H](Cc1c[nH]c2ccccc12)NC(=O)OC(C)(C)C)C(=O)N[C@@H](CC(=O)O)C(=O)N[C@H](CC(N)=O)Cc1ccccc1` (Boc-WLD[β3hF]-NH2), the ED50 came to 7 mg/kg.

`CC(C)C[C@H](NC(=O)[C@H](Cc1c[nH]c2ccccc12)NC(=O)OC(C)(C)C)C(=O)N[C@H](CC(=O)O)CC(=O)NCCc1ccccc1` came in with a median effective dose (ED50) of 0.5 mg/kg.

For the compound `CC(C)CC(CC(=O)N[C@H](CC(=O)O)C(=O)NCCc1ccccc1)NC(=O)C(Cc1c[nH]c2ccccc12)NC(=O)OC(C)(C)C` (stereo partly drawn), it took a dose of 0.8 mg/kg to reach the 50% effect level (ED50).

`CC(C)CC(CC(=O)NC(CC(=O)O)C(=O)NCc1ccccc1)NC(=O)C(Cc1c[nH]c2ccccc12)NC(=O)OC(C)(C)C` (stereo not drawn) yielded an ED50 of 0.5 mg/kg.

As to `CC(C)C[C@@H](CC(=O)N[C@@H](CC(=O)O)C(=O)N[C@@H](Cc1ccccc1)C(N)=O)NC(=O)[C@H](Cc1c[nH]c2ccccc12)NC(=O)OC(C)(C)C`, the median effective dose (ED50) came to 1.5 mg/kg.

In turn, `CC(C)C[C@H](NC(=O)[C@H](Cc1c[nH]c2ccccc12)NC(=O)OC(C)(C)C)C(=O)N[C@H](CC(=O)O)CC(=O)NCc1ccccc1` yielded an ED50 of 0.2 mg/kg.

As to `CC(C)CC(CC(=O)N[C@H](CC(=O)O)C(=O)N[C@H](Cc1ccccc1)C(N)=O)NC(=O)C(Cc1c[nH]c2ccccc12)NC(=O)OC(C)(C)C` (stereo partly drawn), the median effective dose (ED50) worked out at 5 mg/kg.

In turn, `CC(C)C[C@@H](CC(=O)NC(CC(=O)O)C(=O)NCc1ccccc1)NC(=O)[C@@H](Cc1c[nH]c2ccccc12)NC(=O)OC(C)(C)C` (stereo partly drawn) displayed a 50% effective dose (ED50) of 5 mg/kg.

In the case of `CC(C)CC(NC(=O)[C@@H](Cc1c[nH]c2ccccc12)NC(=O)OC(C)(C)C)C(=O)N[C@H](CC(=O)O)CC(=O)NCCc1ccccc1` (stereo in doubt), the ED50 was 2.5 mg/kg.

`CC(C)CC(NC(=O)[C@@H](Cc1c[nH]c2ccccc12)NC(=O)OC(C)(C)C)C(=O)N[C@H](CC(=O)O)CC(=O)NC(Cc1ccccc1)C(N)=O` (stereo in doubt) gave a median effective dose (ED50) of 2.5 mg/kg.

In turn, `CC(C)C[C@H](CC(=O)N[C@@H](CC(=O)O)C(=O)N[C@@H](Cc1ccccc1)C(N)=O)NC(=O)[C@@H](Cc1c[nH]c2ccccc12)NC(=O)OC(C)(C)C` registered a 50% effective dose (ED50) of 7.5 mg/kg.

For `CC(C)CC(NC(=O)[C@@H](Cc1c[nH]c2ccccc12)NC(=O)OC(C)(C)C)C(=O)N[C@H](CC(=O)O)CC(=O)NCc1ccccc1` (stereo in doubt), the ED50 came out at 1 mg/kg.

Compound `CC(C)CC(CC(=O)N[C@H](CC(=O)O)C(=O)NCc1ccccc1)NC(=O)C(Cc1c[nH]c2ccccc12)NC(=O)OC(C)(C)C` (stereo partly drawn) returned a median effective dose (ED50) of 1.5 mg/kg.

For the compound `CC(C)CC(CC(=O)NC(CC(=O)O)C(=O)NCCc1ccccc1)NC(=O)C(Cc1c[nH]c2ccccc12)NC(=O)OC(C)(C)C` (stereo not drawn), it took a dose of 0.5 mg/kg to reach the 50% effect level (ED50).

Regarding `CC(C)C[C@H](NC(=O)[C@H](Cc1c[nH]c2ccccc12)NC(=O)OC(C)(C)C)C(=O)N[C@H](CC(=O)O)CC(=O)N[C@H](Cc1ccccc1)C(N)=O`, the ED50 worked out at 0.1 mg/kg.

The next test relates to Rattus norvegicus. The experiment in a line: Activity of compound on in vivo gastrin-induced acid secretion in rats; Agonist. The test is classed as functional, organism-based. The settings on record: filed as agonist. In a few lines: as §1
In the case of `CC(C)C[C@H](NC(=O)[C@H](Cc1c[nH]c2ccccc12)NC(=O)OC(C)(C)C)C(=O)N[C@@H](CC(=O)O)C(=O)N[C@@H](Cc1ccccc1)C(N)=O` (Boc-WLDF-NH2), the median effective dose (ED50) entry was “Agonist”.

The record behind these values is ChEMBL document CHEMBL1124407, “Synthesis of gastrin antagonists, analogues of the C-terminal tetrapeptide of gastrin, by introduction of a beta-homo residue” (J Med Chem, 1989).
